According to ChEMBL document CHEMBL1137381, “Biarylpyrazole inverse agonists at the cannabinoid CB1 receptor: importance of the C-3 carboxamide oxygen/lysine3.28(192) interaction” (J Med Chem, 2006):

Tests used:
Cannabinoid receptor 1 [1] = biological target: T1, Cannabinoid receptor 1 (Homo sapiens, UniProt P21554); assay: biochemical; type: cell-based, HEK293
Cannabinoid receptor 1 [2] = biological target: T1, Cannabinoid receptor 1; assay: biochemical; type: cell-based, HEK293; remark: listed apart in the source
[3] = biological target: Cannabinoid receptor 1 (Rattus norvegicus) (UniProt P20272); assay: Agonist activity against rat CB1 receptor expressed in superior cervical ganglion neurons assessed as increase in calcium ion current at 10 uM relative to control; type: functional, tissue-based
Sequence of Cannabinoid receptor 1 (Rattus norvegicus) (P20272 whole entry, the tested form may be a part): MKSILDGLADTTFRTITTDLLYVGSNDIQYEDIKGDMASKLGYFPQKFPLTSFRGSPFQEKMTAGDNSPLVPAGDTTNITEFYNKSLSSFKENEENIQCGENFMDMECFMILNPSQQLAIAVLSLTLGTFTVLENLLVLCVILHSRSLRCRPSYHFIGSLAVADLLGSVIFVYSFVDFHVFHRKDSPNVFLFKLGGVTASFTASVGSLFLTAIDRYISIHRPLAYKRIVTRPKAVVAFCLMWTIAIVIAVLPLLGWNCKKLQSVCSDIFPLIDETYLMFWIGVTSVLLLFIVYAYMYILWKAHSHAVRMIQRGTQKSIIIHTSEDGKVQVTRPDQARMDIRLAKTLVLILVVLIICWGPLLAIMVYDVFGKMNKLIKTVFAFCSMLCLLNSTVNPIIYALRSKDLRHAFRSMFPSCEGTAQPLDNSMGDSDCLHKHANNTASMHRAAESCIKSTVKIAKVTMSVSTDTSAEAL
Summary of the method: (§1)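 Rat SCG neurons nuclear-injected with N-terminally HA-tagged rat CB1 cDNA (100 ng/µL) plus EGFP marker plasmid, incubated overnight. Whole-cell voltage-clamp at 24-26 °C. Ca²⁺ current measured 10 ms into step to +5 mV, preceded by 50 ms prepulse to +80 mV. Test drug superfused alone, diluted from 10 mM DMSO stock. Current increase expressed as % of control amplitude; paired t-test.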

[4] = biological target: Cannabinoid receptor 1 (Rattus norvegicus) (UniProt P20272); assay: Antagonist activity against rat CB1 receptor expressed in superior cervical ganglion neurons assessed as block of WIN-55212-2-elicited calcium ion current inhibition at 1 uM relative to control; type: functional, tissue-based; set-up: scale not given: the % may be the effect or the level left
Summary of the method: (§2)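 SCG neurons from rat, nuclear-injected with HA-tagged rat CB1 cDNA, recorded after overnight incubation by whole-cell patch clamp at room temperature. Ca²⁺ currents isolated with TEA/TTX external solution and NMDG/EGTA pipette solution. WIN55,212-2 (1 µM) coapplied with test compound. Inhibition of Ca²⁺ current expressed as % of control amplitude, taken 10 ms after the step to +5 mV.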

[5] = biological target: Cannabinoid receptor 1 (Rattus norvegicus) (UniProt P20272); assay: Agonist activity against rat CB1 receptor expressed in superior cervical ganglion neurons assessed as increase in calcium ion current at 1 uM relative to control; type: functional, tissue-based
Summary of the method: as §1

[6] = biological target: Cannabinoid receptor 1 (Rattus norvegicus) (UniProt P20272); assay: Antagonist activity against rat CB1 receptor expressed in superior cervical ganglion neurons assessed as block of WIN-55212-2-elicited calcium ion current inhibition at 10 uM relative to control; type: functional, tissue-based; set-up: scale not given: the % may be the effect or the level left
Summary of the method: as §2

Cannabinoid receptor 1 [7] = biological target: T1, Cannabinoid receptor 1; assay: biochemical; type: cell-based, HEK293; remark: listed apart in the source

T1 sequence (P21554 whole entry): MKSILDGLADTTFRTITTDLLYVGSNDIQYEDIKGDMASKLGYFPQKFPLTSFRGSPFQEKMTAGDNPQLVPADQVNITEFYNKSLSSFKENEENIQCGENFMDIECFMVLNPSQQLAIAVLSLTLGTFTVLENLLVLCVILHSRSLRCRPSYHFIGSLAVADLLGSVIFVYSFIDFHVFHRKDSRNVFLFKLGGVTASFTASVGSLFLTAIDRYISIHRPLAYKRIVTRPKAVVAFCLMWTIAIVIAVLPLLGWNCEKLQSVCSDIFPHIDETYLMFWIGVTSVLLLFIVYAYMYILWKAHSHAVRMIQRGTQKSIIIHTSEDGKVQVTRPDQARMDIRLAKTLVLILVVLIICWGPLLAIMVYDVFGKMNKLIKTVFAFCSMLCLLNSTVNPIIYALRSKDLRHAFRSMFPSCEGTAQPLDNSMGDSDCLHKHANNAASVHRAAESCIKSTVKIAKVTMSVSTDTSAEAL

Row | Structure (SMILES) | Ki (Cannabinoid receptor 1 [1]) [nM] | Ki (Cannabinoid receptor 1 [2]) [nM] | Activity [3] [%] | Activity [4] [%] | Activity [5] [%] | Activity [6] [%] | Ki (Cannabinoid receptor 1 [7]) [nM]
1 | Cc1c(/C=C/N2CCCCC2)nn(-c2ccc(Cl)cc2Cl)c1-c1ccc(Cl)cc1 | 223 | 213 | 13.9 | -2.5 | 3.2 | 0.7 | 258
2 | Cc1c(C(=O)NC2CCCCC2)nn(-c2ccc(Cl)cc2Cl)c1-c1ccc(Cl)cc1 | 3.7 | 1.8 |  | -3.8 | 35.2 |  | 5
3 | Cc1c(/C=N/N2CCCCC2)nn(-c2ccc(Cl)cc2Cl)c1-c1ccc(Cl)cc1 | 19 | 17 |  | 2.6 | 11.5 |  | 57
4 | Cc1c(C(=O)N(C)C2CCCCC2)nn(-c2ccc(Cl)cc2Cl)c1-c1ccc(Cl)cc1 | 107 | 30 | 23.9 | -4.5 | 26.1 | -7 | 54
5 | Cc1c(/C=C/C2CCCCC2)nn(-c2ccc(Cl)cc2Cl)c1-c1ccc(Cl)cc1 | 60 | 31.3 |  | 28.1 | 8.6 |  | 85
6 | Cc1c(C(=O)c2cccc3ccccc23)c2cccc3c2n1[C@H](CN1CCOCC1)CO3 |  |  |  |  | 47.1 |  | 
7 | Cc1c(C(=O)NN2CCCCC2)nn(-c2ccc(Cl)cc2Cl)c1-c1ccc(Cl)cc1 |  |  |  | -4.8 | 46.6 |  | 
